Assays:
[1] = biological target: Human immunodeficiency virus type 1 protease (Human immunodeficiency virus 1, UniProt Q72874); experiment: Inhibition of HIV protease
In short: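 Fluorometric HIV protease activity assay on unpurified samples. Concentrations were calculated from the weight of unpurified material, with no correction for impurities. Each sample was tested at 3–5 concentrations where feasible, and IC50 was derived from the percent-inhibition data.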

[2] = biological target: Human immunodeficiency virus type 1 protease (Human immunodeficiency virus 1) (UniProt Q72874); experiment: Inhibitory activity against HIV Protease at a dose of 0.5 nM
In short: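 Fluorometric HIV protease activity assay run on an unpurified sample. Concentration was based on the weight of unpurified material, with no correction for impurities. Percent inhibition was read at a single concentration of 0.5 nM.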

SMILES	IC50 [1] [nM]	inhibition [2] [%]
COc1cc(CC(=O)N[C@H](C(=O)N[C@@H](Cc2ccccc2)C[C@H](O)[C@H](Cc2ccccc2)NC(=O)[C@@H](NC(=O)Cc2cc(OC)c(OC)c(OC)c2)C(C)C)C(C)C)cc(OC)c1OC	< 1	71
CC(C)[C@H](NC(=O)CC1NC(=O)NC1=O)C(=O)N[C@@H](Cc1ccccc1)C[C@H](O)[C@H](Cc1ccccc1)NC(=O)[C@@H](NC(=O)CC1NC(=O)NC1=O)C(C)C (some centres undefined)	< 1	43
CC(C)[C@H](NC(=O)Cc1csc(N)n1)C(=O)N[C@@H](Cc1ccccc1)[C@@H](O)[C@H](O)[C@H](Cc1ccccc1)NC(=O)[C@@H](NC(=O)Cc1csc(N)n1)C(C)C	12	
CC(C)[C@H](NC(=O)CC1NC(=O)NC1=O)C(=O)N[C@@H](Cc1ccccc1)[C@@H](O)[C@H](O)[C@H](Cc1ccccc1)NC(=O)[C@@H](NC(=O)CC1NC(=O)NC1=O)C(C)C (some centres undefined)	9.6	33
CC(C)[C@H](NC(=O)CSc1ncccn1)C(=O)N[C@@H](Cc1ccccc1)C[C@H](O)[C@H](Cc1ccccc1)NC(=O)[C@@H](NC(=O)CSc1ncccn1)C(C)C	< 1	
CC(C)[C@H](NC(=O)C(O)(c1ccccc1)c1ccccc1)C(=O)N[C@@H](Cc1ccccc1)[C@@H](O)[C@H](O)[C@H](Cc1ccccc1)NC(=O)[C@@H](NC(=O)C(O)(c1ccccc1)c1ccccc1)C(C)C	6400	
CC(C)[C@H](NC(=O)Cc1csc(N)n1)C(=O)N[C@@H](Cc1ccccc1)C[C@H](O)[C@H](Cc1ccccc1)NC(=O)[C@@H](NC(=O)Cc1csc(N)n1)C(C)C	< 1	40
CC(C)[C@H](NC(=O)C(O)(c1ccccc1)c1ccccc1)C(=O)N[C@@H](Cc1ccccc1)C[C@H](O)[C@H](Cc1ccccc1)NC(=O)[C@@H](NC(=O)C(O)(c1ccccc1)c1ccccc1)C(C)C	160	
Cc1nc(C)c(C(=O)N[C@H](C(=O)N[C@@H](Cc2ccccc2)[C@@H](O)[C@H](O)[C@H](Cc2ccccc2)NC(=O)[C@@H](NC(=O)c2sc(C)nc2C)C(C)C)C(C)C)s1	860	
Cc1nc(C)c(C(=O)N[C@H](C(=O)N[C@@H](Cc2ccccc2)C[C@H](O)[C@H](Cc2ccccc2)NC(=O)[C@@H](NC(=O)c2sc(C)nc2C)C(C)C)C(C)C)s1	13	
